The values below come from PMC6590913 (Journal of medicinal chemistry, 2019).

Data set [1] concerns Rho/MRTF/SRF-mediated gene transcription (SRE.L). Put plainly: SRE.L luciferase reporter assay, cell line not stated. Format: cell-based. The settings on record: for SRE.L activity: Figure 3, heterocycle and carboxylic acid replacements. The gist of the method: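 Gα12-stimulated SRE.L luciferase reporter in transiently transfected PC-3 or HEK293T cells. PC-3 format: 20,000 cells/well in 10% FBS/DMEM, next day co-transfected with SRE.L luciferase reporter plus Gα12 Q231L or empty pcDNA (Lipofectamine 2000). After 4 h, switched to 0.5% FBS/DMEM with test compound or DMSO overnight. WST-1 viability read at 450 nm, then lysis and luciferase read.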
In general terms: Reporter assays use an easily measured gene product as a stand-in for the process of interest.

Data set [2] shares this test system. Put plainly: Gα12-stimulated SRE.L luciferase reporter assay in HEK293T cells. The settings on record: for SRE.L activity: Figure 4, HEK293T cells, analogs with modified thioether. The class given is cell-based.
The test system of a further data set is CTGF gene expression. Nature of the data set: qPCR for LPA-stimulated expression of CTGF in primary dermal fibroblasts. The settings on record: for Effect on CTGF gene expression: then LPA 1 h, primary human dermal fibroblasts. Format: cell-based, human.
A further data set concerns cells of the SRE.L assay. Nature of the data set: Cytotoxicity in the SRE.L assay determined by CellTiter-Fluor. The class given is cell-based.
Experiment in data set [3]: as above
The conditions noted are these: human, cells of the SRE.L assay. The class given is cell-based.

Data set [4] concerns bleomycin-induced dermal fibrosis. The conditions noted are these: mice; cited from earlier work.
The subject of data set [5] is Rho/MRTF/SRF-mediated gene transcription (SRE.L). Nature of the data set: Gα12-stimulated SRE.L luciferase reporter assay in PC3 cells. Format: cell-based. The settings on record: for IC50: Homo sapiens, PC-3, read-out: SRE.L IC50; for SRE.L activity: Table 2 sidechain SAR, PC3 cells. An outline of the steps:
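PC-3 cells plated at 20,000/well in DMEM with 10% FBS. Next day they were lipofected with 56 ng SRE.L luciferase reporter plus 2 ng/well Gα12 Q231L or pcDNA. After 4 h, medium was switched to 0.5% FBS DMEM, and compound or DMSO was added overnight. Viability was then read by WST-1 (450 nm), and cells were lysed for luciferase. Mean of n = 3.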

The subject of data set [6] is bleomycin-induced dermal fibrosis. Put plainly: Bleomycin-induced dermal fibrosis in mice. The class given is in vivo, mouse.
A short description of data set [7]: Pharmacokinetic studies in mice. The class given is in vivo, female CD-1 mice. The settings on record: mouse, IV. An outline of the steps:
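Female CD-1 mice were dosed iv and/or po, with compound in 15% DMSO/15% PEG-400/70% PBS (v/v). Blood (50 μL) was sampled at 0.5, 2, 4 and 7 h, and plasma was frozen at -80 °C. Plasma levels were measured by a validated LC–MS/MS method. Parameters were derived non-compartmentally.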

For data set [8], the system named is bleomycin-induced lung fibrosis. The conditions noted are these: mice, dose of 300 mg/kg; cited from earlier work.

As for `O=C(O)CCSc1nnc(-c2ccncc2)o1` [compound 23], the “SRE.L activity” value in data set [1] is “complete loss in activity”.

For `O=C(O)CCSc1nnc(-c2cccnc2)o1` [compound 22], the “SRE.L activity” value in data set [1] is listed as “complete loss in activity”.

With `O=C(O)CCCS(=O)(=O)c1nnc(-c2ccc(Cl)cc2Cl)o1` [compound 21, 4-((5-(2,4-dichlorophenyl)-1,3,4-oxadiazol-2-yl)sulfonyl)butanoic acid], in data set [2], the “SRE.L activity” value was “activity was lost”.

The term IC50 denotes the concentration at which inhibition is half-maximal. Turning to `COC(=O)c1ccc2c(c1)NC(=O)/C2=C(\Nc1ccc(N(C)C(=O)CN2CCN(C)CC2)cc1)c1ccccc1` [Nintedanib], the “Cytotoxicity in the CTGF assay” value in the data set on CTGF gene expression (at 10^−5 M) is recorded as “cytotoxic”. The “CTGF expression, % of DMSO control” value in the data set with CTGF gene expression (at 10^−6 M) was 45 % of DMSO control. For the same compound, the “Cytotoxicity” value with cells of the SRE.L assay (at 10 uM) is “some cytotoxicity”. For the same compound, in data set [3], the IC50 is < 30 µM. Further, the “Minimum dose effective at preventing bleomycin-induced dermal thickness” value in data set [4] was 30 mg/kg/day.

On to `O=C(O)CSCc1nnc(-c2ccc(Cl)cc2Cl)o1` [compound 13, 2-(((5-(2,4-dichlorophenyl)-1,3,4-oxadiazol-2-yl)methyl)thio)acetic acid], for which the “SRE.L activity” value in data set [2] was “almost complete loss in activity”.

Consider `O=C(O)CCCSc1nnc(-c2ccc(Br)cc2Cl)o1` [8x, 4-((5-(4-bromo-2-chlorophenyl)-1,3,4-oxadiazole-2-yl)thio)butanoic acid], for which the “Improvement in SRE.L activity relative to 8q” value in data set [2] (4-Cl replaced by 4-Br) was 10 fold.

For the compound `CNC(=O)CCSc1nnc(-c2ccc(Cl)cc2Cl)o1` [compound 9, 3-((5-(2,4-dichlorophenyl)-1,3,4-oxadiazol-2-yl)thio)-N-methylpropanamide], in data set [5], the half-inhibitory concentration (IC50) was > 100000 nM and the “SRE.L activity” value was “unsuccessful”.

Take `O=C(O)CCCSc1nnc(-c2ccc(C3CC3)cc2Cl)o1` [19f, 4-((5-(2-chloro-4-cyclopropylphenyl)-1,3,4-oxadiazol-2-yl)thio)butanoic acid]: the “Improvement in SRE.L potency relative to 8s” value in data set [2] (Me replaced by c-Pr) is 100 fold. The “Effect on CTGF gene expression” value in the data set with CTGF gene expression (48 h pre-treatment) is reported as “neither 8j nor 19f had any significant effect”. For the same compound, in the data set on CTGF gene expression (72 h pre-treatment), the “Potency on CTGF gene expression relative to 8j” value is ~ 100 x and the “Effect on CTGF gene expression” value was “dose-dependently reduced CTGF gene expression”. Further, the IC50 in data set [5] was found to be 0.0012 nM. The Bleomycin-induced dermal fibrosis result in data set [6] (3 and 10 mg/kg PO, both doses, 14 days) was “significantly reduced bleomycin-induced dermal fibrosis”. For the same compound, in [6] (bleomycin-induced dermal fibrosis), the “In vivo potency relative to 8j” value is “at least 3 fold”.

Regarding `Cc1occc1-c1nnc(SCCC(=O)O)o1` [compound 24], the “SRE.L activity” value in data set [1] is “complete loss in activity”.

For `CCOC(=O)CCSc1nnc(-c2ccc(Cl)cc2Cl)o1` [compound 6, Ethyl 3-((5-(2,4-dichlorophenyl)-1,3,4-oxadiazol-2-yl)thio)propanoate], the “SRE.L activity” value in [5] is “maintained activity”.

For the compound `O=C(O)CCCCSc1nnc(-c2ccc(Cl)cc2Cl)o1` [8r, 5-((5-(2,4-dichlorophenyl)-1,3,4-oxadiazol-2-yl)thio)pentanoic acid], the IC50 in [5] worked out at 43 nM.

For the compound `O=C(O)CSc1nnc(-c2ccc(Cl)cc2Cl)o1` [8p], in data set [5], the IC50 is > 100000 nM and the “SRE.L activity” value was “activity was completely lost”.

With `O=C(O)CCCSc1nnc(-c2ccc(Cl)cc2Cl)o1` [8q, 4-((5-(2,4-dichlorophenyl)-1,3,4-oxadiazol-2-yl)thio)butanoic acid], in data set [7], the “clearance rate relative to 8j” value was ~3 fold.

For `O=C(O)CCCc1nnc(-c2ccc(Cl)cc2Cl)o1` [compound 29], the “SRE.L activity” value in data set [2] is “almost complete loss in activity”.

With `c1ccc(-c2nnc(SCCC3OCCCO3)o2)cc1` [compound 28], the “SRE.L activity” value in [1] is “abolished activity”.

Turning to `O=C(O)CCSc1nnc(-c2ccc(Cl)cc2Cl)o1` [8j, 3-((5-(2,4-dichlorophenyl)-1,3,4-oxadiazol-2-yl)thio)propanoic acid], the “Effect on CTGF gene expression” value is recorded as “neither 8j nor 19f had any significant effect” with CTGF gene expression (48 h pre-treatment) and “dose-dependently reduced CTGF gene expression” in the data set on CTGF gene expression (72 h pre-treatment). In addition, the “Bleomycin-induced fibrotic effects (dermal thickness and hydroxyproline content) vs bleomycin/vehicle control” value in data set [6] (10 mg/kg PO, 14 days) is “significant effects”. For the same compound, the “Bleomycin-induced fibrotic effects (dermal thickness and hydroxyproline content)” value in [6] (0.1, 1 and 10 mg/kg/day by oral gavage, 14 days) is “dose-dependently reduce”.

As for `Cc1ccc(=O)n(-c2ccccc2)c1` [Pirfenidone, reference compound], the “CTGF expression, % control” value with CTGF gene expression (at 10^−5 M) stood at 91 % control. The “Concentration above which cytotoxic” value in the data set with cells of the SRE.L assay (CellTiter-Fluor) is > 100 µM. Besides, the IC50 in data set [1] (read-out: SRE.L assay IC50) is > 100 µM. Besides, the “Effect on bleomycin-induced lung fibrosis” value in data set [8] is “attenuate bleomycin-induced lung fibrosis”.

`O=C(O)CCCOc1nnc(-c2ccc(Cl)cc2Cl)o1` [compound 11, 4-((5-(2,4-dichlorophenyl)-1,3,4-oxadiazol-2-yl)oxy)butanoic acid]: the “SRE.L activity” value in data set [2] is “almost complete loss in activity”.
